Laboratory results as given in ChEMBL document CHEMBL1132288, “Synthesis and in vitro pharmacology of a series of new chiral histamine H3-receptor ligands: 2-(R and S)-Amino-3-(1H-imidazol-4(5)-yl)propyl ether derivatives” (J Med Chem, 1999).
Activity calls are given as the source filed them. The calls are words filed in the database; no cut-off is given here.

Key:
[1] = molecular target: T1, Histamine H3 receptor (Rattus norvegicus, UniProt Q9QYN8); experiment: Binding affinity of compound against Histamine H3 receptor
T1 sequence (Q9QYN8 whole entry): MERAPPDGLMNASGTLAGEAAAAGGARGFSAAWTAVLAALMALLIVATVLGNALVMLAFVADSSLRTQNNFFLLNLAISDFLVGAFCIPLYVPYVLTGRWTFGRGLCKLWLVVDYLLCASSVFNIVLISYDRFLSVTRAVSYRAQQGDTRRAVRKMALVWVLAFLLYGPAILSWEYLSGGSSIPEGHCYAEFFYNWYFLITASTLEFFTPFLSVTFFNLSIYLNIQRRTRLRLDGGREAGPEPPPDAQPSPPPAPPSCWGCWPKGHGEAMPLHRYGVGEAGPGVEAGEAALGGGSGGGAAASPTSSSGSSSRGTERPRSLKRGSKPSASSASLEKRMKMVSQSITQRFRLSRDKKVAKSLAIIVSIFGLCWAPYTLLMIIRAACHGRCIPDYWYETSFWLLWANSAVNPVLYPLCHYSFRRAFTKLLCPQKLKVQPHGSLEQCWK
In short: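 Displacement of the radioligand [3H]R-(α)-methylhistamine from the histamine H3 receptor in an in vitro receptor binding assay.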

[2] = molecular target: Histamine H3 receptor (Rattus norvegicus) (UniProt Q9QYN8); experiment: Binding affinity for Histamine H3 receptor
Sequence of Histamine H3 receptor (Rattus norvegicus) (Q9QYN8 whole entry): as above
In short: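 Affinity for the H3 receptor measured in an in vitro binding assay by displacement of the radioligand [3H]R-(α)-methylhistamine.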

[3] = molecular target: Histamine H3 receptor (Rattus norvegicus) (UniProt Q9QYN8); experiment: Agonistic activity, Histamine H3 receptor dependent activation of G-proteins with GTP gamma-[35S] autoradiography of rat striatal tissue sections. at 10e-5 M conc.; maximal response; format: functional; conditions: filed as agonist
In short: (§1)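 Rat brain tissue sections were incubated with the test compound at the stated concentrations together with GTPγ[35S], then washed and dried. Film autoradiograms were digitized and quantified against [14C] standards. Responses were read from cerebral cortex and striatum, four animals per region, with cerebellum (no H3 receptors) as a nonspecific-effect control.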

[4] = molecular target: Histamine H3 receptor (Rattus norvegicus) (UniProt Q9QYN8); experiment: Agonistic activity, Histamine H3 receptor dependent activation of G-proteins with GTP gamma-[35S] autoradiography of rat cortical tissue sections. at 10e-5 M conc; maximal response; format: functional; conditions: filed as agonist; in short: as §1
[5] = molecular target: Histamine H3 receptor (Rattus norvegicus) (UniProt Q9QYN8); conditions: filed as antagonist; 10e-6 M
[6] = molecular target: Histamine H3 receptor (Rattus norvegicus) (UniProt Q9QYN8); conditions: filed as agonist; 10e-5 M
[7] = molecular target: Histamine H3 receptor (Rattus norvegicus) (UniProt Q9QYN8); experiment: Agonistic activity, Histamine H3 receptor dependent activation of G-proteins with GTP gamma-[35S] autoradiography of rat cortical tissue sections. at 10e-5 M conc.; maximal response; format: functional; conditions: filed as agonist; in short: as §1
[8] = molecular target: Histamine H3 receptor (Rattus norvegicus) (UniProt Q9QYN8); conditions: filed as antagonist
[9] = molecular target: Histamine H3 receptor (Rattus norvegicus) (UniProt Q9QYN8); conditions: filed as antagonist; remark: listed apart in the source
[10] = molecular target: Histamine H3 receptor (Rattus norvegicus) (UniProt Q9QYN8); conditions: filed as antagonist; 10e-6 M; remark: listed apart in the source
[11] = molecular target: Histamine H3 receptor (Rattus norvegicus) (UniProt Q9QYN8); conditions: Striatum; filed as antagonist; 10e-6 M
[12] = molecular target: Histamine H3 receptor (Rattus norvegicus) (UniProt Q9QYN8); experiment: Agonistic activity, Histamine H3 receptor dependent activation of G-proteins with GTP gamma-[35S] autoradiography of rat cortical tissue sections. at 10e-5 M conc.; weak response (between half-maximal and basal; format: functional; conditions: filed as partial agonist; in short: as §1
[13] = molecular target: Histamine H3 receptor (Rattus norvegicus) (UniProt Q9QYN8); experiment: Agonistic activity, Histamine H3 receptor dependent activation of G-proteins with GTP gamma-[35S] autoradiography of rat striatal tissue sections. at 10e-5 M conc.; half-maximal response; format: functional; conditions: filed as partial agonist; in short: as §1
[14] = molecular target: Histamine H3 receptor (Rattus norvegicus) (UniProt Q9QYN8); conditions: Striatum, filed as antagonist, 10e-6 M
[15] = molecular target: Histamine H3 receptor (Rattus norvegicus) (UniProt Q9QYN8); conditions: filed as antagonist; 10e-5 M
[16] = molecular target: Histamine H3 receptor (Rattus norvegicus) (UniProt Q9QYN8); conditions: filed as antagonist, 10e-6 M
[17] = molecular target: Histamine H3 receptor (Rattus norvegicus) (UniProt Q9QYN8); conditions: Striatum, 10e-5 M
[18] = molecular target: Histamine H3 receptor (Rattus norvegicus) (UniProt Q9QYN8); experiment: Agonistic activity, H3-receptor dependent activation of G-proteins with GTP gamma-[35S] autoradiography of rat striatal tissue sections. at 10e-5 M conc.; maximal response; format: functional; conditions: filed as agonist; in short: as §1
[19] = molecular target: Histamine H3 receptor (Rattus norvegicus) (UniProt Q9QYN8); experiment: Agonistic activity, H3-receptor dependent activation of G-proteins with GTP gamma-[35S] autoradiography of rat cortical tissue sections. at 10e-5 M conc.; maximal response; format: functional; conditions: filed as agonist; in short: as §1
[20] = molecular target: Histamine H3 receptor (Rattus norvegicus) (UniProt Q9QYN8); conditions: Striatum; 10e-8 M
[21] = molecular target: Histamine H3 receptor (Rattus norvegicus) (UniProt Q9QYN8); conditions: 10e-8 M
[22] = molecular target: Histamine H3 receptor (Rattus norvegicus) (UniProt Q9QYN8); conditions: Striatum; filed as antagonist; 10e-8 M
[23] = molecular target: Histamine H3 receptor (Rattus norvegicus) (UniProt Q9QYN8); conditions: filed as antagonist; 10e-8 M
[24] = molecular target: Histamine H3 receptor (Rattus norvegicus) (UniProt Q9QYN8); conditions: filed as antagonist; 10e-5 M; remark: listed apart in the source
[25] = molecular target: Histamine H3 receptor (Rattus norvegicus) (UniProt Q9QYN8); conditions: Striatum; filed as antagonist; 10e-5 M
[26] = molecular target: Histamine H3 receptor (Rattus norvegicus) (UniProt Q9QYN8); experiment: Agonistic activity, Histamine H3 receptor dependent activation of G-proteins with GTP gamma-[35S] autoradiography of rat cortical tissue sections. at 10e-5 M conc.;no response above basal; format: functional; in short: as §1
[27] = molecular target: Histamine H3 receptor (Rattus norvegicus) (UniProt Q9QYN8); experiment: Agonistic activity, Histamine H3 receptor dependent activation of G-proteins with GTP gamma-[35S] autoradiography of rat striatal tissue sections. at 10e-5 M conc.;no response above basal; format: functional; in short: as §1
[28] = molecular target: T1, Histamine H3 receptor; experiment: PKi was measured by Histamine H3 receptor binding assay (N-alpha-MeHA) on rat cerebral cortex.; format: tissue-based
In short: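 Affinity measured by displacement of the radioligand [3H]R-(α)-methylhistamine in an in vitro H3-receptor binding assay.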

[29] = molecular target: Histamine H3 receptor (Rattus norvegicus) (UniProt Q9QYN8); experiment: Agonistic activity, Histamine H3 receptor dependent activation of G-proteins with GTP gamma-[35S] autoradiography of rat cortical tissue sections. at 10e-5 M conc.; half-maximal response; format: functional; conditions: filed as partial agonist; in short: as §1

Structure (SMILES): N[C@H](/C=C\[C@@H]1C[C@H]1c1c[nH]cn1)CC1CCCCC1
- Ki [1]: 100 nM

Structure (SMILES): C[C@H](c1c[nH]cn1)[C@@H](C)N
- pD2 [2]: 8.5

Structure (SMILES): N[C@H](/C=C/[C@@H]1C[C@H]1c1c[nH]cn1)CC1CCCCC1
- Ki [1]: 0.398 nM

Structure (SMILES): N[C@@H](COCC1CCCCC1)Cc1c[nH]cn1
- Agonistic activity [3]: Agonist
- Agonistic activity [4]: Agonist

Structure (SMILES): NCCc1c[nH]cn1
- Agonistic activity [3]: Agonist
- Antagonist activity [5]: Antagonist
- Agonist activity [6]: Agonist
- pD2 [2]: 7.2
- Agonistic activity [7]: Agonist

Structure (SMILES): N[C@@H](Cc1ccccc1)C(=O)N[C@@H]1C[C@H]1c1c[nH]cn1
- pD2 [2]: 8.7

Structure (SMILES): c1nc(CC2CCNCC2)c[nH]1
- pD2 [2]: 8

Structure (SMILES): N[C@H]1C[C@@H]1c1c[nH]cn1 [VUF-5297]
- Ki [1]: 25.1 nM

Structure (SMILES): NCCc1c[nH]cn1.N[C@H](COCc1ccc(I)cc1)Cc1c[nH]cn1
- Antagonist activity [8]: Partial antagonist
- Antagonist activity [9]: Partial antagonist
- Antagonist activity [10]: Partial antagonist
- Antagonist activity [11]: Partial antagonist

Structure (SMILES): N[C@H](COCc1ccccc1)Cc1c[nH]cn1
- Agonistic activity [12]: Partial agonist
- Agonistic activity [13]: Partial agonist

Structure (SMILES): C[C@H](N)[C@@H](C)c1c[nH]cn1
- pD2 [2]: 6.5

Structure (SMILES): NCCc1c[nH]cn1.N[C@@H](COCc1ccc(Br)cc1)Cc1c[nH]cn1
- Antagonist activity [14]: Antagonist
- Antagonist activity [15]: Partial antagonist
- Antagonist activity [16]: Antagonist
- Antagonist activity [17]: Partial agonist

Structure (SMILES): N[C@@H](Cc1ccccc1)C(=O)NCCc1c[nH]cn1
- Ki [1]: 100 nM

Structure (SMILES): N=C(N)SCCc1c[nH]cn1
- pD2 [2]: 8.1

Structure (SMILES): C[C@@H](N)Cc1c[nH]cn1
- pD2 [2]: 8.4

Structure (SMILES): NCCCCCc1c[nH]cn1
- Agonistic activity [18]: Agonist
- Agonistic activity [19]: Agonist

Structure (SMILES): N[C@@H]1C[C@H]1c1cnc[nH]1 [VUF-5296]
- Ki [1]: 3.16 nM

Structure (SMILES): Ic1ccc(COCCCc2c[nH]cn2)cc1.NCCc1c[nH]cn1
- Antagonist activity [20]: inactive
- Antagonist activity [21]: inactive

Structure (SMILES): N[C@@H](Cc1ccccc1)C(=O)N[C@H]1C[C@@H]1c1c[nH]cn1
- Ki [1]: 20 nM

Structure (SMILES): NCCc1c[nH]cn1.S=C(NC1CCCCC1)N1CCC(c2c[nH]cn2)CC1
- Antagonist activity [22]: Antagonist
- Antagonist activity [23]: Agonist

Structure (SMILES): NCCc1c[nH]cn1.N[C@H](COCC1CCCCC1)Cc1c[nH]cn1
- Antagonist activity [24]: Antagonist
- Antagonist activity [14]: Antagonist
- Antagonist activity [25]: Antagonist
- Antagonist activity [16]: Antagonist

Structure (SMILES): NCCc1c[nH]cn1.N[C@@H](COCC1CCCCC1)Cc1c[nH]cn1
- Antagonist activity [24]: Antagonist
- Antagonist activity [14]: Antagonist
- Antagonist activity [25]: Antagonist
- Antagonist activity [16]: Antagonist

Structure (SMILES): NCCc1c[nH]cn1.N[C@@H](COCc1ccccc1)Cc1c[nH]cn1
- Antagonist activity [24]: Antagonist
- Antagonist activity [14]: Antagonist
- Antagonist activity [25]: Antagonist
- Antagonist activity [16]: Antagonist

Structure (SMILES): CC(C)(C)CCC#C[C@@H]1C[C@H]1c1c[nH]cn1 [CIPRALISANT]
- Ki [1]: 0.126 nM
- pD2 [2]: 8.5

Structure (SMILES): CNCCc1cnc[nH]1
- pD2 [2]: 7.7

Structure (SMILES): N[C@@H](COCc1ccc(I)cc1)Cc1c[nH]cn1
- Agonistic activity [26]: inactive
- Agonistic activity [27]: inactive

Structure (SMILES): N[C@H](COCc1ccc(I)cc1)Cc1c[nH]cn1
- Agonistic activity [26]: inactive
- Agonistic activity [27]: inactive

Structure (SMILES): N[C@H](Cc1ccccc1)C(=O)NCCc1c[nH]cn1
- Ki [1]: > 10000 nM

Structure (SMILES): NCCc1c[nH]cn1.N[C@@H](COCc1ccc(I)cc1)Cc1c[nH]cn1
- Antagonist activity [14]: Antagonist
- Antagonist activity [15]: Partial antagonist
- Antagonist activity [16]: Antagonist
- Antagonist activity ([17]; filed as antagonist): Partial agonist

Structure (SMILES): C[C@H]1NCC[C@@H]1c1c[nH]cn1
- pD2 [2]: 7.1

Structure (SMILES): N[C@H](COCC1CCCCC1)Cc1c[nH]cn1
- Agonistic activity [3]: Agonist
- Agonistic activity [7]: Agonist

Structure (SMILES): C[C@@H]1NCC[C@H]1c1c[nH]cn1
- pD2 [2]: 7.1

Structure (SMILES): N=C(NCc1ccc(Cl)cc1)SCCCc1c[nH]cn1.NCCc1c[nH]cn1
- Antagonist activity [20]: inactive
- Antagonist activity [21]: inactive

Structure (SMILES): NCCc1c[nH]cn1.N[C@H](COCc1ccccc1)Cc1c[nH]cn1
- Antagonist activity [24]: Antagonist
- Antagonist activity [14]: Antagonist
- Antagonist activity [25]: Antagonist
- Antagonist activity [16]: Antagonist

Structure (SMILES): NCCc1c[nH]cn1.N[C@H](COCc1ccc(Br)cc1)Cc1c[nH]cn1
- Antagonist activity [14]: Antagonist
- Antagonist activity [15]: Partial antagonist
- Antagonist activity [16]: Antagonist
- Antagonist activity [17]: Partial agonist

Structure (SMILES): c1ccc(COCCCc2c[nH]cn2)cc1 [PROXYFAN]
- Ki [28]: 5.01 nM

Structure (SMILES): N=C(N)CCCc1c[nH]cn1
- pD2 [2]: 9

Structure (SMILES): N[C@@H](COCc1ccc(Br)cc1)Cc1c[nH]cn1
- Agonistic activity [29]: Partial agonist
- Agonistic activity [13]: Partial agonist

Structure (SMILES): N[C@@H](COCc1ccccc1)Cc1c[nH]cn1
- Agonistic activity [26]: inactive
- Agonistic activity [27]: inactive

Structure (SMILES): N[C@H](COCc1ccc(Br)cc1)Cc1c[nH]cn1
- Agonistic activity [29]: Partial agonist
- Agonistic activity [13]: Partial agonist
